Compound activity from PubChem BioAssay.
This is a sample that favours compounds with a hit; in the whole collection about 0.96% have one here.
AGP1 TOR yeast: yeast TOR pathway AGP1-GFP modulation. 320,000 compounds, 0.02% hits. GFP response vs DMSO, % at 10 µM. AID 2066. S. cerevisiae AGP1-GFP multiplex flow cytometry, 3 h; GFP as percent of DMSO wells;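 active = GFP response relative to DMSO above a set limit, near screen average plus 3 SD, cut at about 150% in these data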;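 also: median GFP channel fluorescence of the gated AGP1 strain per well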
RPL19A-GFP yeast: modulators of TOR pathway RPL19A-GFP in S. cerevisiae; S. cerevisiae RPL19A-GFP strain, flow cytometry, 3 h; stronger effect = lower value; percent response vs DMSO, % at 10 µM; 330,000 compounds, 0.3% hits;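 active = percent response vs DMSO below 50%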;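 also: median channel GFP fluorescence of the barcoded RPL19A-GFP strain; ratio of sample median GFP to plate DMSO average so 100% = DMSO; lower means less RPL19A-GFP as with rapamycin TOR inhibition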
T cell HTS: modulates CD8 T cell binding to vesicles; 2C CD8+ T cell-vesicle binding, flow cytometry; stronger effect = lower value; response (vesicle binding), % at 7 µM; 330,000 compounds, 0.068% hits;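 active = response, share of CD8 T cells binding vesicles, and their 90th percentile fluorescence all below set limits, cut at about 80% in these data, passing the limit was not always enough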;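 also: values below 100% mean blocked vesicle binding to the CD8+ T cells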
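Also added: QL9-peptide-loaded Drosophila micro-vesicles bearing Ld, ICAM-1 and B7-1; Test system: purified 2C TCR transgenic mouse naive CD8+ T cells; Measured by: cytometric PE anti-B7-1 and Alexa647 anti-CD8 signals after 1% paraformaldehyde fixation; Timing: binding step 1.5 h, 37 °C, antibody labelling 20 min, ice.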
MEP2-GFP yeast: alters MEP2-GFP fluorescence in TOR pathway yeast screen. S. cerevisiae MEP2-GFP strain, flow cytometry GFP, 3 h; 100% = DMSO control level. GFP response vs DMSO, % at 10 µM. 330,000 compounds, 0.51% hits;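 active = GFP response versus DMSO above a set limit, roughly screen mean plus 3 SD, cut at about 180% in these data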;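 also: median GFP fluorescence of the barcode-gated MEP2-GFP cells per well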
LAP4-GFP MLPCN: yeast TOR pathway LAP4-GFP modulation; S. cerevisiae LAP4-GFP multiplex, flow cytometry GFP, 3 h; median GFP as percent of DMSO wells; GFP response vs DMSO, % at 10 µM; 320,000 compounds, 0.34% hits;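 active = GFP response vs DMSO above a set limit, about the screen mean plus 3 SD, cut at about 150% in these data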
CIT2 TOR yeast: yeast TOR pathway CIT2-GFP modulation | 320,000 compounds, 0.065% hits | AID 2029 | GFP response vs DMSO, % at 10 µM | S. cerevisiae CIT2-GFP strain, flow cytometry, 3 h; 100 means same as DMSO wells;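 active = GFP response relative to DMSO above a set limit, near the screen mean plus 3 SD, cut at about 150% in these data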;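 also: ratio of well median GFP fluorescence to mean of DMSO wells on the plate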
LAP4 cherry2: second confirmation of modulators of TOR reporter LAP4-GFP in yeast. shares compounds with LAP4-GFP MLPCN. S. cerevisiae LAP4-GFP strain, flow cytometry GFP, 3 h. GFP response vs DMSO, % at 10 µM. 590 compounds, 20% hits;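 active = GFP signal as percent of the solvent control above about 150%, meaning raised reporter expression, limit read from the data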;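 also: ratio of well median GFP fluorescence to plate DMSO mean so 100% = DMSO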
MEP2-GFP pick2: reconfirmed MEP2-GFP TOR pathway modulator in yeast. shares compounds with LAP4-GFP MLPCN. S. cerevisiae MEP2-GFP strain, flow cytometry GFP, 3 h. 590 compounds, 10% hits. GFP response vs DMSO, % at 10 µM;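 active = GFP signal above 150% of the solvent control wells, that is a rise of more than half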;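 also: median channel GFP fluorescence of all gated yeast cells per well; ratio of median GFP to plate DMSO average so 100% = DMSO level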
RPL19A GFP CP2: yeast RPL19A-GFP TOR reporter modulation, second cherry pick; GFP response vs DMSO, % at 10 µM; 590 compounds, 3% hits; S. cerevisiae RPL19A-GFP strain, flow cytometry GFP, 3 h; stronger effect = lower value; 100% means same as DMSO wells; shares compounds with LAP4-GFP MLPCN;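 active = under 65% GFP response relative to DMSO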;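 also: median GFP channel fluorescence per well over the all cells gate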
CIT2 GFP CP2: second confirmation of modulators of TOR reporter CIT2-GFP in yeast; shares compounds with LAP4-GFP MLPCN; S. cerevisiae CIT2-GFP strain, flow cytometry GFP, 3 h; DMSO control wells read 100%; GFP response vs DMSO, % at 10 µM; 590 compounds, 8% hits;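 active = GFP response vs DMSO above about 150%, limit read from the data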;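 also: median green fluorescence per well over all gated yeast cells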
AGP1-GFP pick2: second confirmation of modulators of TOR reporter AGP1-GFP in yeast. shares compounds with LAP4-GFP MLPCN. 590 tested, under 10 active. percent response vs DMSO, % at 10 µM. S. cerevisiae AGP1-GFP strain, flow cytometry GFP, 3 h;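 active = over 150 percent of DMSO response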;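 also: median GFP channel fluorescence over all cells without mother daughter split; sample median GFP divided by mean DMSO control so 100% equals DMSO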
Yeast autofluor: compound is autofluorescent in yeast s288c cells; shares compounds with LAP4-GFP MLPCN; S. cerevisiae s288c, 520 nm autofluorescence, flow cytometry, 3 h; stronger effect = higher value; zero means same as solvent-only cells; fluorescence change (kMESF span) at 33 µM; 610 tested, under 10 active; AID 2757;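 active = fluorescence span over the dose series, or activity score, above about 33, limit read from the data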
Starred values were filed as active, the others as inactive; i = inactive; x = not tested or not shown; [ ] = remark or other dose.

SMILES	AGP1 TOR yeast	RPL19A-GFP yeast	T cell HTS	MEP2-GFP yeast	LAP4-GFP MLPCN	CIT2 TOR yeast	LAP4 cherry2	MEP2-GFP pick2	RPL19A GFP CP2	CIT2 GFP CP2	AGP1-GFP pick2	Yeast autofluor
COc1ccc(C(=O)O)cc1S(=O)(=O)Nc1ccc2cn[nH]c2c1	103	98	71	104	97	101	x	x	x	x	x	x
Cc1ccc(CN2C(=O)[C@H]3Cc4c([nH]c5ccccc45)C(C)(C)N3C2=O)cc1	93	104	643	98	156*	87	103	102	98	102	96	x
COc1cc(N=c2ssnc2Cl)c(OC)cc1Cl	73	90	263	93	162*	91	159*	117	91	111	90	0.4
COc1ccccc1OCC(=O)NC1CC(C)(C)NC(C)(C)C1	106	102	218	101	96	111	x	x	x	x	x	x
CCN(CC)C1=CC2=CC(=C(C#N)C#N)CCC2CC1 (configuration not stated)	123	140	256	297*[may fluoresce green]	197*[may fluoresce green]	310*[may fluoresce green]	354*	470*	128	434*	120	x
CCCCN(C)CCNC(=O)c1ccc(Cn2c(=S)[nH]c3ccc(Br)cc3c2=O)cc1	96	94	221	89	99	93	x	x	x	x	x	x
Cc1nnc(N2CCC(C(=O)N3CCCCC3)CC2)c2nn(-c3ccc(Cl)cc3)c(C)c12	95	97	334	115	96	99	x	x	x	x	x	x
COc1ccc(N2CCN(C(=O)c3ccccc3)CC2)c([N+](=O)[O-])c1	65	70	250	89	189*	61	x	x	x	x	x	-0.3
CS(=O)(=O)c1nc(-c2cccs2)cc(C(F)(F)F)n1	124	88	182	162	186*	84	x	x	x	x	x	0.61
COc1cccc(NC(=O)c2ccc(N3C(=O)C4CC=CCC4C3=O)cc2)c1 (configuration not stated)	101	91	150	95	118	94	x	x	x	x	x	x
O=C(c1ccc(Cl)cc1)C1CCN(CC(=O)N2CCCCC2)CC1	99	101	237	103	101	98	x	x	x	x	x	x
Cc1cc(C)c2c(C)[nH]nc2n1	109	100	452	101	110	98	x	x	x	x	x	x
C=CC(=O)Nc1sc2c(c1C(N)=O)CCCC2	92	104	432	105	118	87	x	x	x	x	x	x
COc1ccc(OC)c(S(=O)(=O)ON2C(=O)c3ccccc3C2=O)c1	78	101	i	87	182*	80	x	x	x	x	x	18
CCOP(=O)(OCC)C(Nc1cccc([N+](=O)[O-])c1)c1ccc(OC)cc1 (configuration not stated)	40	58	170	138	99	94	100	102	101	109	102	x
O=C(CSc1cn[nH]n1)Nc1ccccc1F	124	115	121	110	108	106	x	x	x	x	x	x
COc1ccc(-c2cc(C(F)(F)F)nc(N)n2)cc1	90	111	482	104	96	100	x	x	x	x	x	x
Cc1ccccc1NC(=O)C(NC1CCCCC1)C(C)C (configuration not stated)	74	56	153	149	93	93	102	103	98	99	104	x
Cc1cc(C)n2nc(SC(C)C(=O)N(C)c3ccccc3)nc2n1 (configuration not stated)	102	97	227	94	100	97	x	x	x	x	x	x
O=C1c2ccccc2C2=Nc3ccccc3SC(c3ccc(Cl)cc3)C12 (configuration not stated)	99	103	203	99	93	99	x	x	x	x	x	x
O=C1OCCN1C(=O)[C@H]1[C@H](c2ccc(F)cc2)C(c2ccc(F)cc2)=NN1c1ccccc1	83	106	872	92	109	71	x	x	x	x	x	x
O=C1OCCC1Sc1nnc(-c2ccco2)o1 (configuration not stated)	108	98	227	102	113	102	x	x	x	x	x	x
CC1(C)C(=O)Nc2ccccc2N1C(=O)COc1ccccc1C#N	117	87	255	99	158*	92	100	100	98	107	99	x
Cc1nn(-c2ccccc2[N+](=O)[O-])c(=O)c2ccccc12	22	60	804	107	109	76	97	93	99	105	99	x
COCCNc1nc(-c2cc(C(=O)Nc3ccccc3)on2)cc(C(C)C)n1	70	88	350	92	133	62	103	102	98	96	101	x
COc1ccc(N=Cc2nc(-c3ccccc3)oc2OC(=O)c2ccccc2)cc1	88	106	170	99	74	100	x	x	x	x	x	-0.31
O=C1Nc2ccc(Br)cc2/C1=C/C(=O)c1ccc2c(c1)OCO2	99	94	197	86	131	92	x	x	x	x	x	-0.4
CC(=O)Oc1ccc(/C=c2\sc3ncnn3c2=O)cc1	85	102	568	91	153*	99	x	x	x	x	x	0.5
O=C(N[C@@H](Cc1ccccc1)C(=O)CCl)OCc1ccccc1	77	100	357	88	151*	61	140	103	96	90	96	x
Cc1cc(NC(c2ccc(Cl)cc2)c2ccc3cccnc3c2O)no1 (configuration not stated)	92	95	554	101	151*	79	x	x	x	x	x	0
